8 compounds from ChEMBL document CHEMBL3769399, “Synthesis and cytotoxic activities of some pyrazoline derivatives bearing phenyl pyridazine core as new apoptosis inducers” (Eur J Med Chem, 2016) can be followed below.

Series [1] concerns A549. Kind of series: Antiproliferative activity against human A549 cells assessed as cell viability after 24 hrs by MTT assay. It counts as functional, cell-based. Particulars: A549, 24 h. The gist of the method: (§1)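 Monolayers in DMEM (A549) or RPMI (MCF-7) with 10% fetal calf serum, penicillin and streptomycin at 37 °C and 5% CO2. Seeded overnight at 10^3 cells/well, then dosed at 0–100 from a serum-free stock in 1% DMSO diluted in complete medium. After 24 h, viability was read by WST-1 premix at 450 nm and blank-corrected against untreated cells. IC50 given as mean with standard error.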

In series [2] the test system is HepG2. Kind of series: Antiproliferative activity against human HepG2 cells assessed as cell viability after 24 hrs by MTT assay. Particulars: HepG2, 24 h. The format is functional, cell-based. The method, boiled down:
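HepG2 grown as monolayer in DMEM plus 10% fetal calf serum and penicillin/streptomycin at 37 °C, 5% CO2. Plated overnight at 10^3 cells/well and exposed 24 h to five levels (0–100) diluted in complete medium from a 1% DMSO stock. WST-1 absorbance at 450 nm gave blank-corrected % viability versus untreated control, from which IC50 was derived.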
(Tetrazolium assays rely on reduction of a dye to a coloured formazan, in cell work by metabolically active cells.)

For series [3], the system named is MCF7. Put plainly: Antiproliferative activity against human MCF7 cells assessed as cell viability after 24 hrs by MTT assay. It counts as functional, cell-based. Particulars: MCF7, 24 h. The method, boiled down: as §1
Series [4] can be described thus: Antiproliferative activity against human Caco2 cells assessed as cell viability after 24 hrs by MTT assay. The format is functional, cell-based. Particulars: Caco-2, 24 h. The gist of the method: (§2)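 CaCo-2 kept in RPMI with 10% fetal calf serum and antibiotics at 37 °C, 5% CO2. Cells were seeded at 10^3 per well overnight, then treated 24 h at 0, 5, 10, 50 and 100, diluted from a stock containing 1% DMSO. Viability came from WST-1 read at 450 nm, blank-subtracted and normalised to untreated cells.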

A short description of series [5]: Cytotoxicity against HEK293 cells assessed as cell viability at 10 uM after 24 hrs by MTT assay. The format is cell-based. The following applies: human, read-out: Activity. The method, boiled down:
(§3)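 Human embryonic kidney 293 cells, as normal-cell counterpart, treated at four levels (10, 100, 200, 300). Percentage of viable cells reported with SE at each level, and IC50 estimated.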

Series [6] is described as follows: Cytotoxicity against HEK293 cells assessed as cell viability at 100 uM after 24 hrs by MTT assay. It counts as cell-based. Particulars: human, read-out: Activity. The method, boiled down:
as §3

Series [7] can be described thus: Cytotoxicity against HEK293 cells assessed as cell viability at 200 uM after 24 hrs by MTT assay. The format is cell-based. Particulars: human, read-out: Activity. The gist of the method: as §3
Series [8] can be described thus: Cytotoxicity against HEK293 cells assessed as cell viability at 300 uM after 24 hrs by MTT assay. It counts as cell-based. The following applies: human, read-out: Activity. The method, boiled down: as §3
The subject of another series is HEK293. Put plainly: Cytotoxicity against HEK293 cells assessed as cell viability after 24 hrs by MTT assay. The format is cell-based. Particulars: Homo sapiens, HEK293, 24 h. The gist of the method: as §3
In series [9] the test system is MCF7. Kind of series: Induction of apoptosis in human MCF7 cells at 10 uM by annexin V-FITC/ethidium homodimer III staining-based flow cytometry relative to control. The format is functional. The gist of the method: (§4)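 Treated cells at 2–3×10^5/mL were resuspended in 1X binding buffer and stained with FITC-Annexin V (apoptosis) plus Ethidium Homodimer III (necrosis) for 15 min at room temperature in the dark. Buffer was added and FACS was read within 1 h. Percent induction is the compound's apoptotic or necrotic fraction minus that of untreated negative control.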

Series [10] has as its system MCF7. Kind of series: Induction of necrosis in human MCF7 cells at 10 uM by annexin V-FITC/ethidium homodimer III staining-based flow cytometry relative to control. It counts as functional. The method, boiled down:
as §4
In general terms: In flow cytometry, cells or beads pass a laser one at a time.

Series [11] in a line: Antiproliferative activity against human Caco2 cells assessed as cell viability at 10 uM after 24 hrs by MTT assay. The format is functional. The following applies: Caco-2, 24 h, read-out: Activity. The method, boiled down: as §2
Series [12] has as its system HepG2. Put plainly: Induction of apoptosis in human HepG2 cells at 10 uM by annexin V-FITC/ethidium homodimer III staining-based flow cytometry relative to control. It counts as functional. The gist of the method:
as §4

Series [13] relates to HepG2. Kind of series: Induction of necrosis in human HepG2 cells at 10 uM by annexin V-FITC/ethidium homodimer III staining-based flow cytometry relative to control. The format is functional. The method, boiled down: as §4
Series [14] has as its system A549. Kind of series: Induction of apoptosis in human A549 cells at 10 uM by annexin V-FITC/ethidium homodimer III staining-based flow cytometry relative to control. It counts as functional. The gist of the method: as §4
For series [15], the system named is A549. Kind of series: Induction of necrosis in human A549 cells at 10 uM by annexin V-FITC/ethidium homodimer III staining-based flow cytometry relative to control. The format is functional. The method, boiled down: as §4
For series [16], the system named is Caco-2. Kind of series: Induction of apoptosis in human Caco2 cells at 10 uM by annexin V-FITC/ethidium homodimer III staining-based flow cytometry relative to control. The format is functional. The gist of the method:
as §4

Series [17] concerns Caco-2. Kind of series: Induction of necrosis in human Caco2 cells at 10 uM by annexin V-FITC/ethidium homodimer III staining-based flow cytometry relative to control. It counts as functional. The gist of the method:
as §4

For series [18], the system named is MCF7. Put plainly: Induction of apoptosis in human MCF7 cells assessed as increase in caspase 3 activation at IC50 using Ac-Asp-Glu-Val-Asp-pNA as substrate after 24 hrs by colorimetric assay relative to control. The format is functional. The gist of the method:
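MCF-7 cells were grown in RPMI with 10% fetal calf serum, penicillin and streptomycin at 37 °C under 5% CO2, then seeded at 5 × 10^5 cells/well and treated for 24 h. After the medium was removed, cells were lysed with lysis buffer and shaken for 10 min. Lysate was added to caspase-3 reaction buffer containing diluted substrate. The increase in A405 was read over 30 min and expressed relative to untreated controls.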

A word on the IC50: it is the concentration that inhibits the measured activity by half. For `Fc1ccc(C2CC(c3ccc(Cl)cc3)=NN2c2ccc(-c3ccccc3)nn2)cc1` (stereo not given), the IC50 with A549 [1] is above 100 µM; in the series with HepG2 [2], 10 µM; with MCF7 [3] it was 3.75 µM; in [4], above 100 µM; in the series on HEK293, above 300 µM. For the same compound, the viability at 24 h, 10 µM in series [5] was 85.9%. Besides, the viability at 24 h, 100 µM in series [6] is 82.3%. For the same compound, the viability at 24 h, 200 µM in series [7] was determined as 75.8%. Besides, in [8], the viability at 24 h, 300 µM was 68.8%. Further, the Activity in the series with MCF7 [9] was found to be 32.1%; in the series with MCF7 [10], 1.98%.
Turning to `Fc1ccc(C2CC(c3ccccc3)=NN2c2ccc(-c3ccccc3)nn2)cc1` (stereo not given), the IC50 in the series with A549 [1] is 89.2 µM; with HepG2 [2], 8.42 µM; in the series with MCF7 [3] it was 100 µM; in [4], 10 µM; with HEK293, above 300 µM. In series [11], the viability at 10 µM amounted to 50%. Further, the viability at 24 h, 10 µM in series [5] stood at 93.7%. The viability at 24 h, 100 µM in [6] worked out at 91.9%. For the same compound, in series [7], the viability at 24 h, 200 µM was 86.3%. For the same compound, the viability at 24 h, 300 µM in series [8] was found to be 78.6%. Besides, the Activity with HepG2 [12] amounted to 30.5%; in the series on HepG2 [13], 8.84%.
As for `Clc1ccc(C2=NN(c3ccc(-c4ccccc4)nn3)C(c3ccccc3)C2)cc1` (stereo not given), the half-inhibitory concentration (IC50) in the series with A549 [1] is 96.7 µM; with HepG2 [2] it was 8.75 µM; in the series with MCF7 [3], 10 µM; in series [4], 100 µM; in the series on HEK293, above 300 µM. In [5], the viability at 24 h, 10 µM came to 84%. For the same compound, the viability at 24 h, 100 µM in [6] is 81.6%. Further, the viability at 24 h, 200 µM in series [7] came to 78.1%. The viability at 24 h, 300 µM in series [8] turned out to be 71.6%. Also, the Activity in the series with HepG2 [12] turned out to be 22.7%; in the series on HepG2 [13] it was 23.45%.
For `Clc1ccc(C2=NN(c3ccc(-c4ccccc4)nn3)C(c3ccc(Cl)cc3)C2)cc1` (stereo not given), the IC50 was above 100 µM in the series with A549 [1]; 10 µM with HepG2 [2]; 8.8 µM in the series on MCF7 [3]; above 100 µM in [4]; above 300 µM in the series with HEK293. For the same compound, the viability at 24 h, 10 µM in [5] came out at 85.6%. For the same compound, the viability at 24 h, 100 µM in series [6] came to 81.7%. The viability at 24 h, 200 µM in [7] came out at 79.8%. For the same compound, in [8], the viability at 24 h, 300 µM stood at 76.4%. The Activity in the series on MCF7 [9] was 39%; in the series on MCF7 [10] it was 0.1%.
`Clc1ccc(C2CC(c3ccccc3)=NN2c2ccc(-c3ccccc3)nn2)cc1` (stereo not given): the IC50 in the series with A549 [1] is 100 µM; in the series on HepG2 [2] it was 6.31 µM; in the series with MCF7 [3] it was 100 µM; in series [4], 100 µM; in the series with HEK293, above 300 µM. Also, in [5], the viability at 24 h, 10 µM was 96.6%. Besides, the viability at 24 h, 100 µM in series [6] is 91.2%. Further, the viability at 24 h, 200 µM in series [7] was 88.3%. Moreover, the viability at 24 h, 300 µM in series [8] amounted to 74%. For the same compound, the Activity amounted to 44.4% with HepG2 [12] and 4.4% with HepG2 [13].
Turning to `FC(F)(F)c1ccc(C2CC(c3ccccc3)=NN2c2ccc(-c3ccccc3)nn2)cc1` (stereo not given), the IC50 in the series on A549 [1] was 9.16 µM; in the series on HepG2 [2], 10 µM; in the series on MCF7 [3], 100 µM; in [4], 50 µM; with HEK293, above 300 µM. In addition, the viability at 24 h, 10 µM in series [5] was 89.8%. Also, in [6], the viability at 24 h, 100 µM amounted to 86.2%. For the same compound, the viability at 24 h, 200 µM in series [7] turned out to be 82.3%. Further, the viability at 24 h, 300 µM in [8] turned out to be 70.8%. In addition, the Activity turned out to be 46.6% in the series on A549 [14] and 11.11% in the series on A549 [15].
As to `FC(F)(F)c1ccc(C2CC(c3ccc(Cl)cc3)=NN2c2ccc(-c3ccccc3)nn2)cc1` (stereo not given), the IC50 with A549 [1] was above 100 µM; with HepG2 [2] it was 8.33 µM; in the series on MCF7 [3] it was 1.67 µM; in [4], 10 µM; in the series with HEK293, above 300 µM. For the same compound, the viability at 10 µM in series [11] amounted to 50%. In addition, the viability at 24 h, 10 µM in series [5] amounted to 92.7%. Moreover, the viability at 24 h, 100 µM in [6] is 87.7%. For the same compound, the viability at 24 h, 200 µM in series [7] is 84.6%. For the same compound, the viability at 24 h, 300 µM in [8] came to 79.1%. Moreover, the Activity stood at 24.8% in the series on HepG2 [12]; 4.97% with HepG2 [13]; 27.2% with MCF7 [9]; 1.26% in the series on MCF7 [10]; 13.4% in the series with Caco-2 [16]; 1.87% with Caco-2 [17]. Further, the “fold change (FC)” value with MCF7 [18] stood at 5.
Consider `COc1ccc(C2CC(c3ccccc3)=NN2c2ccc(-c3ccccc3)nn2)c(OC)c1` (stereo not given), for which the IC50 is 9.56 µM with A549 [1]; 100 µM with HepG2 [2]; above 100 µM in the series on MCF7 [3]; above 100 µM in [4]; above 300 µM with HEK293. Moreover, the viability at 24 h, 10 µM in series [5] worked out at 85.2%. Besides, the viability at 24 h, 100 µM in series [6] amounted to 82.9%. For the same compound, the viability at 24 h, 200 µM in [7] worked out at 81.1%. Moreover, the viability at 24 h, 300 µM in series [8] was 74.2%. Besides, the Activity came to 27% in the series on A549 [14] and 1.04% in the series on A549 [15].
